Laboratory results: ChEMBL document CHEMBL2311437, “Synthesis, molecular docking and evaluation of thiazolyl-pyrazoline derivatives containing benzodioxole as potential anticancer agents” (Bioorg Med Chem, 2013)

Assays:
[1] = Antiproliferative activity against mouse B16/F10 cells after 48 hrs by MTT assay; format: functional, cell-based; settings: B16-F10, 48 h
Procedure, shortened: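 Cells seeded 7×10^3/well, grown 24 h, then exposed 48 h to compounds at final 0.1–100 µg/mL. MTT (5 mg/mL in PBS) added for 4 h, then 10% SDS in 0.01 N HCl, 18 h at 37 °C. Absorbance read at 570 nm. Survival given as % of untreated cells. IC50 taken from replicates of 6 wells over at least three independent experiments.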

MCF7 [2] = test: Antiproliferative activity against human MCF7 cells after 48 hrs by MTT assay; format: functional, cell-based; settings: MCF7, 48 h
B16-F10 = test: Induction of apoptosis in mouse B16/F10 cells assessed as increase in cleaved caspase 3 levels after 24 hrs by Western blotting method; format: functional, cell-based
Procedure, shortened: (§1)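 Cells treated 24 h, harvested and lysed in Tris pH 7.5/NaCl/NP-40 buffer with phosphatase and protease inhibitors. Protein quantified by BCA. Separation by 10% SDS–PAGE, transfer to PVDF, blocking in 5% milk 2 h at RT. Probed overnight at 4 °C with anti-HER-2 or anti-cleaved caspase 3, then HRP secondary antibody.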

MCF7 [3] = test: Induction of apoptosis in human MCF7 cells assessed as increase in cleaved caspase 3 levels after 24 hrs by Western blotting method; format: functional, cell-based; procedure, shortened: as §1
[4] = target: Receptor tyrosine-protein kinase erbB-2 (Mus musculus) (UniProt P70424); test: Inhibition of HER2 in mouse B16/F10 cells assessed as down regulation of HEr2 protein levels after 24 hrs by Western blotting method; format: cell-based; procedure, shortened: as §1
Receptor tyrosine-protein kinase erbB-2 (Mus musculus), sequence (P70424 whole entry, the tested form may be a part): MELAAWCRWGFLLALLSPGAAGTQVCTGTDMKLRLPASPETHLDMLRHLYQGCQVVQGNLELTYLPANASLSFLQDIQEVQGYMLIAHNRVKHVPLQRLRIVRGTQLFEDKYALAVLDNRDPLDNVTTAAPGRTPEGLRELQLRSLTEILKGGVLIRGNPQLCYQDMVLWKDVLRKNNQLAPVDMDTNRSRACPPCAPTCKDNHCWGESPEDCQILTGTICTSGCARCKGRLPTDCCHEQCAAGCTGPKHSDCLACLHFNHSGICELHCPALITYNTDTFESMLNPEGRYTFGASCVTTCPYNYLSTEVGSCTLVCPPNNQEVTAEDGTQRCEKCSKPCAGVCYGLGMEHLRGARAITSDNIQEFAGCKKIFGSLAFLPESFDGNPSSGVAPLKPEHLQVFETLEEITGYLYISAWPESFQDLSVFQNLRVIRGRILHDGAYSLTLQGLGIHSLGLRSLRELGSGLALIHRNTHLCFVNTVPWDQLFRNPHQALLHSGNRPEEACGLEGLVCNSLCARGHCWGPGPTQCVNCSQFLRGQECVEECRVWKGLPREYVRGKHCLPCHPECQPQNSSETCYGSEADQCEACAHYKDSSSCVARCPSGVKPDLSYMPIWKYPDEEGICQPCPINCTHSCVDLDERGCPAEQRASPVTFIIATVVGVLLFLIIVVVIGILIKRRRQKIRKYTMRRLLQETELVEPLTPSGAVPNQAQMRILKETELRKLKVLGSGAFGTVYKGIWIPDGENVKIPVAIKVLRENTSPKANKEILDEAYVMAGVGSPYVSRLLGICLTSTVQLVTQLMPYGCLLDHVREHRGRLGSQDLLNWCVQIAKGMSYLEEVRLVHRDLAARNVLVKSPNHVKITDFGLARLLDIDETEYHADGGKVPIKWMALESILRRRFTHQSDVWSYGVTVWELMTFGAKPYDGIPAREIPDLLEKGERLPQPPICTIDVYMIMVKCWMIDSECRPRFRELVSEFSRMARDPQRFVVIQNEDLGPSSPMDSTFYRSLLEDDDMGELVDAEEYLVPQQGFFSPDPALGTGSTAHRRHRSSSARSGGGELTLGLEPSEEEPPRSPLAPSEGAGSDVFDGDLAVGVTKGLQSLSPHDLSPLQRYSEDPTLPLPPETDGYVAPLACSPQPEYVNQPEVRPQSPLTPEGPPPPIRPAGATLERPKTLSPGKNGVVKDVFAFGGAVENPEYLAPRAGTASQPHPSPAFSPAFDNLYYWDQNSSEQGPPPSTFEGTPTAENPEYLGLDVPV

[5] = target: Receptor tyrosine-protein kinase erbB-2 (Homo sapiens, UniProt P04626); test: Inhibition of human HER2 cytoplasmic domain (amino acids 676 to 1245) expressed in Sf9 cells by DELFIA time resolved fluorometry
Receptor tyrosine-protein kinase erbB-2, sequence (P04626 whole entry, the tested form may be a part): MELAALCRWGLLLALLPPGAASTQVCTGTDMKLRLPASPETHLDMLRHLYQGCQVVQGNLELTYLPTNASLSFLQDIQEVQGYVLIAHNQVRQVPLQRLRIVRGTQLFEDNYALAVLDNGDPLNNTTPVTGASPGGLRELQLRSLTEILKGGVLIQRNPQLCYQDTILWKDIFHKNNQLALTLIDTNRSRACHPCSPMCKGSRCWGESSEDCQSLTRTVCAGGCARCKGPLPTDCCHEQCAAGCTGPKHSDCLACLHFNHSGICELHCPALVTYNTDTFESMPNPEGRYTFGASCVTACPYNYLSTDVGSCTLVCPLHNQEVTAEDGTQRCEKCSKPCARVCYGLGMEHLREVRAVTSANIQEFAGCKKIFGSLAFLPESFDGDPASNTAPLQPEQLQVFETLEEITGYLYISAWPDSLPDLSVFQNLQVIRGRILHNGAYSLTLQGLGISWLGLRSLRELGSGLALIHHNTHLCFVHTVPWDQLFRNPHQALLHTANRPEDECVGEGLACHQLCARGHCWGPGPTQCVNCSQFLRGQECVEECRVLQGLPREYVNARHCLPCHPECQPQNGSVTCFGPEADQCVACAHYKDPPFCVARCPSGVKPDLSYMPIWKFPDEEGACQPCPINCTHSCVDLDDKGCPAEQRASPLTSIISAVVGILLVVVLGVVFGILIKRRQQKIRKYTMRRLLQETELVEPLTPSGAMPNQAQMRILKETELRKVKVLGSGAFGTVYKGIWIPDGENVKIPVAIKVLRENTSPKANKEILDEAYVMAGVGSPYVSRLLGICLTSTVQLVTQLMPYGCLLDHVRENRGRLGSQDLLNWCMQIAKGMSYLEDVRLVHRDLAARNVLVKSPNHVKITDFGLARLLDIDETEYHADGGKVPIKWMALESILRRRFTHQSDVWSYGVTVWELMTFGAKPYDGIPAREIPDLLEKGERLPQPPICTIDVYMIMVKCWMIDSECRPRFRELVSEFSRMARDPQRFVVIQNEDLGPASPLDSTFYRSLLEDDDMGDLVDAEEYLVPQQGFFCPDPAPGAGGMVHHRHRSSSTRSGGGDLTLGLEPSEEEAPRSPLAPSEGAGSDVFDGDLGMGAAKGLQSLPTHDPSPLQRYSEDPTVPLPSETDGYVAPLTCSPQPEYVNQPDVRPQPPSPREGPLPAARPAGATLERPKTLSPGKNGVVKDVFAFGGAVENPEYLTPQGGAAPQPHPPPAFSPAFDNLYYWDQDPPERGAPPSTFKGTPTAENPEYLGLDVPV
Procedure, shortened: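 His6-tagged HER-2 was expressed in Sf-9 cells (3-day infection) and Ni-NTA purified at 4 °C. Assay measures autophosphorylation. Compound in 25 mM HEPES pH 7.4 (DMSO <0.1%) preincubated 10 min at RT with 12.5 ng enzyme. Then buffer (MnCl2, Na3VO4, DTT) and 0.1 mM ATP-50 mM MgCl2 (stock mix) added for 1 h. Readout: europium anti-phosphotyrosine, 1 h, ex 340/em 615 nm. IC50 from eight-concentration inhibition curves.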

| Structure (SMILES) | IC50 (MCF7 [2]) [nM] | inhibition [4] | IC50 [5] [nM] | IC50 [1] [nM] | Activity (B16-F10) | Activity (MCF7 [3]) |
| --- | --- | --- | --- | --- | --- | --- |
| Fc1ccc(C2=NN(c3nc(-c4ccc(Br)cc4)cs3)C(c3ccc4c(c3)OCO4)C2)cc1 (stereo not given) | 3430 | – | – | 3810 | – | – |
| COc1ccc(-c2csc(N3N=C(c4ccc(Cl)cc4)CC3c3ccc4c(c3)OCCO4)n2)cc1 (stereo not given) | 3030 | – | – | 3120 | – | – |
| C#Cc1cccc(Nc2ncnc3cc(OCCOC)c(OCCOC)cc23)c1 [ERLOTINIB] | – | – | – | 50 | – | – |
| Fc1ccc(C2=NN(c3nc(-c4ccc(Br)cc4)cs3)C(c3ccc4c(c3)OCCO4)C2)cc1 (stereo not given) | 4200 | – | – | 4110 | – | – |
| COc1ccc(-c2csc(N3N=C(c4ccc(C)cc4)CC3c3ccc4c(c3)OCCO4)n2)cc1 (stereo not given) | 2680 | – | – | 2870 | – | – |
| COc1ccc(C2=NN(c3nc(-c4ccc(OC)cc4)cs3)C(c3ccc4c(c3)OCCO4)C2)cc1 (stereo not given) | 2730 | – | – | 3010 | – | – |
| COc1ccc(C2=NN(c3nc(-c4ccc(OC)cc4)cs3)C(c3ccc4c(c3)OCO4)C2)cc1 (stereo not given) | 2730 | – | – | 2670 | – | – |
| COc1ccc(C2=NN(c3nc(-c4ccc(Br)cc4)cs3)C(c3ccc4c(c3)OCO4)C2)cc1 (stereo not given) | 2470 | – | – | 2540 | – | – |
| COc1ccc(-c2csc(N3N=C(c4ccc(F)cc4)CC3c3ccc4c(c3)OCO4)n2)cc1 (stereo not given) | 3650 | – | – | 3980 | – | – |
| COc1ccc(-c2csc(N3N=C(c4ccc(F)cc4)CC3c3ccc4c(c3)OCCO4)n2)cc1 (stereo not given) | 4530 | – | – | 4430 | – | – |
| COc1ccc(C2=NN(c3nc(-c4ccc(Br)cc4)cs3)C(c3ccc4c(c3)OCCO4)C2)cc1 (stereo not given) | 2540 | – | – | 2520 | – | – |

More lines, in order of falling IC50 (MCF7 [2]), values ahead:

| IC50 (MCF7 [2]) [nM] | inhibition [4] | IC50 [5] [nM] | Structure (SMILES) | IC50 [1] [nM] | Activity (B16-F10) | Activity (MCF7 [3]) |
| --- | --- | --- | --- | --- | --- | --- |
| 2410 | – | – | COc1ccc(-c2csc(N3N=C(c4ccc(Cl)cc4)CC3c3ccc4c(c3)OCO4)n2)cc1 (stereo not given) | 2320 | – | – |
| 2230 | – | – | Clc1ccc(C2=NN(c3nc(-c4ccc(Br)cc4)cs3)C(c3ccc4c(c3)OCCO4)C2)cc1 (stereo not given) | 2150 | – | – |
| 1720 | – | 2380 | Clc1ccc(C2=NN(c3nc(-c4ccc(Br)cc4)cs3)C(c3ccc4c(c3)OCO4)C2)cc1 (stereo not given) | 1510 | – | – |
| 1590 | – | – | Cc1ccc(C2=NN(c3nc(-c4ccc(Br)cc4)cs3)C(c3ccc4c(c3)OCCO4)C2)cc1 (stereo not given) | 1680 | – | – |
| 1430 | – | – | COc1ccc(-c2csc(N3N=C(c4ccc(C)cc4)CC3c3ccc4c(c3)OCO4)n2)cc1 (stereo not given) | 1520 | – | – |
| 1410 | – | 2230 | Cc1ccc(C2=NN(c3nc(-c4ccc(Br)cc4)cs3)C(c3ccc4c(c3)OCO4)C2)cc1 (stereo not given) | 1390 | – | – |
| 870 | – | 1320 | COc1ccc(-c2csc(N3N=C(c4ccc(Br)cc4)CC3c3ccc4c(c3)OCCO4)n2)cc1 (stereo not given) | 1120 | – | – |
| 320 | – | 460 | Brc1ccc(C2=NN(c3nc(-c4ccc(Br)cc4)cs3)C(c3ccc4c(c3)OCCO4)C2)cc1 (stereo not given) | 430 | – | – |
| 270 | – | 850 | COc1ccc(-c2csc(N3N=C(c4ccc(Br)cc4)CC3c3ccc4c(c3)OCO4)n2)cc1 (stereo not given) | 320 | – | – |
| 90 | Dose-dependent effect | 180 | Brc1ccc(C2=NN(c3nc(-c4ccc(Br)cc4)cs3)C(c3ccc4c(c3)OCO4)C2)cc1 (stereo not given) | 120 | Dose-dependent effect | Dose-dependent effect |
